The sample as a whole holds a higher share of hits than the screen did.
XBP1 UPR activ: activators of adaptive XBP1 UPR arm, primary screen, cell-based, CHO-XBP1 luciferase reporter, luminescence, uHTS | IRE1-XBP1 UPR activation; percent of tunicamycin response, DMSO as zero | activation, % at 20 µM | 0.33% of 330,000 active | AID 463104, 2010;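 active = versus positive control, 20 µM dose yields 30% or more activation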;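 note: 100% = tunicamycin at 10 µg/mL and 0% = DMSO only wells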
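Material: CHO cell line with stable XBP1 luciferase reporter; buffer or medium: F12 medium containing 10% fetal bovine serum; compound: single point, 20 µM final compound, 1% DMSO; incubation: 6 h treatment, 37 °C; measured by: glow luminescence from Steady-Glo reagent; evaluation: activation, % of tunicamycin; control set: tunicamycin high, DMSO low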
T cruzi repl: inhibitors of intracellular T. cruzi growth, primary screen, luminescence, NIH3T3 host cells; inhibition, % (concentration not given with the values); AID 1885, 2009; 1.4% of 300,000 active; T. cruzi beta-gal in NIH3T3, 90 h;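 active = mean inhibition across valid replicates above about 55%, limit read from the data; inconclusive = mean below that limit but half or more replicates reach it; inactive = mean below it, under half of replicates reach it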;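 note: signal also drops with host cell toxicity which is not excluded here; 0% = plate median of DMSO wells and 100% = zero luminescence signal; higher percent means less beta-gal luminescence so fewer parasites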
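assay system = mouse NIH/3T3 fibroblasts infected with β-gal-expressing T. cruzi Tulahuen C4 | input = 5,000 NIH/3T3 host cells per well | buffer or medium = DMEM plus 2% FBS | timing = 3 h host attachment, then at least 90 h co-culture | measured by = GalScreen luminescence, 60 min | evaluation = luminescence reflecting intracellular parasite burden, expressed as percent inhibition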
CHOP inhibitor: inhibitors of CHOP promoter induction, primary screen, cell-based, unfolded protein response, luciferase reporter. CHO-K1 CHOP-promoter luciferase, tunicamycin-induced, 15-18 h. inhibition, % at 10 µM. 3.8% of 220,000 active. AID 2732, 2010;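 active = compounds that reduced the stress-induced luciferase reporter signal by more than about 70% of percent inhibition, limit read from the data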;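 note: 0% = tunicamycin plus vehicle and 100% = wells without tunicamycin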
Lmaj promast: Leishmania major promastigote growth inhibition, primary screen; Leishmania major promastigotes, resazurin fluorescence viability; inhibition, % at 10 µM; 9% of 200,000 active; in the data active = inhibition above about 50%;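 note: promastigotes grown with compound for 44 hours at 28 °C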
CHOP UPR activ: activators of apoptotic CHOP UPR arm, primary screen, cell-based, CHO-CHOP luciferase reporter, luminescence, uHTS; UPR activation; percent of tunicamycin response over DMSO baseline; activation, % at 10 µM; 0.34% of 330,000 active; AID 449763, 2010;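 active = at 10 µM dose, activation of 40% or more, normalized to positive control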;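 note: 100% = tunicamycin at 10 µg/mL and 0% = DMSO alone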
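Material: CHO-CHOP cells, stable luciferase reporter of PERK-eIF2a-CHOP signalling; quantity: 500 reporter cells seeded per well; buffer or medium: F12 medium containing 10% fetal bovine serum; compound: one dose, 10 µM in 0.5% DMSO; incubation: 6 h compound treatment, 37 °C; measured by: Steady-Glo luciferase luminescence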
Dynein transport: inhibitors of GR-EGFP nuclear translocation, primary screen, dynein cargo transport inhibitor project, imaging, high-content, 3617.4 mouse cells. test concentration mostly 20 µM; stimulated with dexamethasone, 1 µM; active compounds read low. z-score, hits read low. 0.47% of 220,000 active. AID 1381, 2008;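 active = plate z-score of nuclear minus cytoplasmic receptor signal below a set negative limit, without overly bright fluorescence or cell loss, cut at about -3.5 in these data, passing the limit was not always enough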;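 note: z-score of nuclear minus cytoplasmic ring GR-EGFP intensity difference per well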
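Medium: Induction medium lacking tetracycline, stripped serum | Probe or stimulus: 1.0 µM final dexamethasone stimulus | Schedule: 48 h induction, then 1 h compound, then 30 min agonist, 37 °C | Signal: Automated 10x imaging of fixed Hoechst-stained cells | Evaluation: Per-cell GR-EGFP intensity, nucleus versus surrounding cytoplasmic ring, well-averaged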
CHOP inh conf: retest of CHOP induction inhibitors, confirmation, cell-based; inhibition, % at 10 µM; 45% of 2,100 active; CHO-CHOP promoter luciferase reporter, tunicamycin-induced, luminescence; shares compounds with CHOP inhibitor; AID 504437, 2011;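 active = mean of three repeat readings of reporter signal inhibition above a set limit, cut at about 70% in these data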;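 note: 0% = tunicamycin plus vehicle and 100% = wells lacking tunicamycin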
Starred values were filed as active, the others as inactive; ? = inconclusive; · = no result shown.

SMILES | XBP1 UPR activ | T cruzi repl | CHOP inhibitor | Lmaj promast | CHOP UPR activ | Dynein transport | CHOP inh conf
CC1(C)CC(NS(=O)(=O)c2ccc(S(N)(=O)=O)cc2)CC(C)(C)N1 | -1 | -12 | · | · | 0 | · | ·
CC1CCCC(NCC(O)COC(c2ccc(F)cc2)c2ccc(F)cc2)C1C (stereo unspecified) | 16 | 21 | 103* | 100* | 1 | 0.52 | 111*
COc1ccc(/C=C/C(=O)NC(=S)NNC(=O)Cc2cccs2)cc1 | 7 | 15 | 110* | 98* | 4 | 0.031 | 45
N#CC(C(=O)NC1CCCCC1)c1nc2ccccc2nc1N1CCN(c2ccc(F)cc2)CC1 (stereo unspecified) | · | 18 | 9 | -5 | · | -0.14 | ·
NC(=S)n1[nH]c(-c2ccc([N+](=O)[O-])cc2)c(N=Nc2ccc(Cl)cc2)c1=O | · | · | 107* | 97* | · | 2.3 | 114*
CCOC(=O)C(C)On1c(-n2nc(C)cc2C)nc2ccccc2c1=O (stereo unspecified) | 3 | -22 | · | · | 1 | · | ·
Cn1cnc(C(=O)N2CCc3ccccc3C2)c1C(=O)N1CCc2ccccc2C1 | 2 | · | · | · | -4 | · | ·
CCN(CC)CCCN(C(=O)c1ccc(Br)cc1)c1nc(-c2ccc(OC)cc2)cs1 | 0 | 35 | · | · | 3 | · | ·
CCCc1cc(=O)[nH]c2nnc(SCC(=O)Nc3cc(C)on3)n12 | 1 | 3 | · | · | 0 | · | ·
O=C1C(Cl)=C(Nc2ccccc2)C(=O)c2ccccc21 | · | ? | 112* | -5 | · | -0.77 | 127*
Clc1ccc2c(N/N=C/c3ccccc3Br)ccnc2c1 | 13 | 55* | 100* | 99* | 13 | -0.4 | 77*
Cc1cccc(NC(=O)CN2CCC(NC(=O)C3CCCCC3)CC2)c1C | -3 | -18 | -6 | -5 | -1 | 1 | ·
Cc1ccc(S(=O)(=O)c2c(CO)c(-c3ccccc3)nn2C)cc1 | -2 | -11 | 22 | 3 | 0 | -1.3 | ·
COc1cc(/C=C2\SC(=Nc3ccccc3)N(CCc3c[nH]c4ccccc34)C2=O)ccc1OC(C)C(=O)O (stereo unspecified) | -1 | -4 | -14 | -7 | -2 | 0.52 | ·
Cc1nn(C)c(C(=O)Sc2ccccc2)c1[N+](=O)[O-] | 5 | 6 | 38 | · | 18 | -3.4 | ·
Clc1ccc2c(N/N=C/c3cccc(Br)c3)ccnc2c1 | · | 51 | 105* | 100* | · | -0.9 | 32
CCOC(=O)CC[C@H](NC(=O)Cn1cnc(C(=O)Nc2ccc(C)c(C)c2)n1)C(=O)OCC | 5 | · | · | · | 2 | · | ·
O=C(Nc1ccccc1NS(=O)(=O)c1ccc(F)cc1)C1CCC1 | -2 | -13 | -7 | 7 | 1 | 2.3 | ·
Cn1c(SCC(=O)N/N=C/c2ccc([N+](=O)[O-])s2)nnc1-c1ccccc1 | 4 | 58* | 105* | 100* | 10 | -0.34 | -8
CCCCCC1CC(CC(=O)Nc2ccc([N+](=O)[O-])cc2)C(=O)O1 (stereo unspecified) | -4 | -4 | 101* | 1 | 0 | 0.82 | 104*
Cc1cnc(C(=O)OCc2nc3ccsc3c(=O)[nH]2)cn1 | -2 | · | · | · | 1 | · | ·
CCCCCCN1C=CC(=C2C(=O)c3ccccc3C2=O)C=C1 | -14 | 19 | 99* | 11 | -8 | 1.8 | 102*
C/C(=C\c1ccco1)C1C(C#N)=C(N)Oc2n[nH]c(-c3ccc(C)cc3)c21 (stereo unspecified) | 3 | -28 | 105* | 24 | 0 | -0.35 | 114*
Cc1cc(Cl)ccc1OCc1n[nH]c(=S)n1C1CCCCC1 | -2 | -1 | 103* | -2 | -1 | -0.65 | 119*
C=CCn1c(CCc2cc(C(C)(C)C)c(O)c(C(C)(C)C)c2)n[nH]c1=S | 3 | 31 | 101* | 20 | -2 | 0.5 | 86*
SMILES | XBP1 UPR activ | T cruzi repl | CHOP inhibitor | Lmaj promast | CHOP UPR activ | Dynein transport | CHOP inh conf
O=C(/C=C/c1ccccc1)Nc1cccc(C(=O)O)c1 | -13 | -7 | 97* | -5 | -10 | -0.56 | 116*
Fc1ccc(-n2nnnc2-c2cnc(-c3cccs3)nc2C(F)(F)F)cc1 | -6 | 9 | 105* | 23 | 0 | 0.8 | 121*
CCC1CCc2c(sc(NC(=O)c3ccoc3C)c2C(N)=O)C1 (stereo unspecified) | 4 | 24 | 102* | 9 | 4 | 0.86 | 102*
CCc1nnc(NS(=O)(=O)c2ccc(NC(=S)NC(=O)/C=C/c3ccc(C(C)C)cc3)cc2)s1 | -1 | -3 | 105* | -8 | 7 | -0.82 | 118*
CC1C/C(=C/c2ccncc2)C(=O)/C(=C/c2ccncc2)C1 (stereo unspecified) | 2 | 38 | 99* | 101* | 36 | -6* | -59
Oc1[nH]c2ccccc2c1N=Nc1ccc(F)cc1 | 1 | 0 | 97* | -20 | 0 | -0.29 | 59
O=C(Nc1ccncc1)Nc1cccc(C(F)(F)F)c1 | -4 | 41 | · | · | 0 | · | ·
COc1ccc(N2CCN(C(=O)CN(c3ccccc3)S(=O)(=O)c3ccc(OC)cc3)CC2)cc1 | -1 | 17 | 18 | 24 | -1 | 1.2 | ·
O=C1c2cccc(OCC(=O)N3CCCc4ccccc43)c2CCN1Cc1cccnc1 | -1 | 34 | 26 | 19 | 0 | -0.36 | ·
NC1=NC(=Nc2cccc(S(=O)(=O)N3CCOCC3)c2)c2ccccc21 | -2 | -6 | 25 | · | 0 | 0.0033 | ·
COc1cc2cc(C(=O)Nc3ccc4c(c3)OCCO4)[nH]c2cc1OC | -7 | -8 | · | · | -5 | · | ·
COc1ccc(/C=C2\SC(=N)N(c3ccc(F)cc3)C2=O)cc1OC | 5 | 12 | 102* | 38 | -1 | 2.6 | -73
O=C(Nc1ccc(Cl)cc1)Nc1ccc(N2CCCC2)c(S(=O)(=O)Nc2ccccc2Cl)c1 | 11 | 47 | 100* | 100* | 16 | -0.34 | 73*
CCc1ccc(NC(=O)C(=O)NCC2CCCN2S(=O)(=O)c2cccs2)cc1 (stereo unspecified) | -3 | 3 | · | · | 0 | · | ·
COc1ccc(S(=O)(=O)NCc2ccc(C(=O)N3CCN(Cc4ccccc4)CC3)cc2)cc1 | -2 | 30 | · | · | 2 | · | ·
C/C(CCc1oc2ccc(Br)cc2c1-c1ccc(C)o1)=N/O | -1 | -4 | 97* | -3 | -1 | -0.99 | 39
O=C(Nc1ccccc1)Nc1cc(Cl)cc(Cl)c1 | 0 | ? | 111* | 4 | 3 | 1.5 | 68
O=C(Nc1ccccc1)Nc1ccc(Oc2cccnc2)nc1 | 1 | -18 | -8 | · | 4 | -0.45 | ·
